Values after ≈ are worked out from the molar mass of the structure shown. Active and inactive are the calls of the source.
Assays:
[1] = Selectivity index, ratio of cytotoxicity against pig LLC-PK1 cells to IC50 for Cryptococcus neoformans ATCC 90113; assay type: toxicity, cell-based; conditions: read-out: Selectivity Index
Staphylococcus aureus [2] = assay: Antibacterial activity against Staphylococcus aureus ATCC 29213 assessed as growth inhibition after 16-20 hrs by CLSI method; assay type: functional, organism-based
Aspergillus fumigatus = assay: Antifungal activity against Aspergillus fumigatus assessed as growth inhibition; assay type: functional, organism-based
LLC-PK1 = assay: Cytotoxicity against pig LLC-PK1 cells assessed as cell viability after 48 hrs by neutral red uptake assay; assay type: cell-based, Sus scrofa; conditions: llc-pk1, 48 h
In short: (§1)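 Neutral red uptake assay on human cancer lines (SK-MEL, KB, BT-549, SK-OV-3) and noncancerous mammalian cells (VERO, LLC-PK1). Highest tested concentration was 10 µg/mL.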

[3] = Selectivity index, ratio of cytotoxicity against human KB cells to IC50 for Cryptococcus neoformans ATCC 90113; assay type: toxicity, cell-based; conditions: read-out: Selectivity Index
SK-OV-3 = assay: Cytotoxicity against human SKOV3 cells assessed as cell viability after 48 hrs by neutral red uptake assay; assay type: cell-based; conditions: sk-ov-3, 48 h; in short: as §1
Nakaseomyces glabratus = assay: Antifungal activity against Candida glabrata assessed as growth inhibition; assay type: functional, organism-based
Escherichia coli = assay: Antibacterial activity against Escherichia coli ATCC 35218 assessed as growth inhibition after 16-20 hrs by CLSI method; assay type: functional, organism-based
[4] = Selectivity index, ratio of cytotoxicity against human SKOV3 cells to IC50 for Cryptococcus neoformans ATCC 90113; assay type: toxicity, cell-based, SK-OV-3; conditions: read-out: Selectivity Index
[5] = Selectivity index, ratio of cytotoxicity against african green monkey Vero cells to IC50 for Cryptococcus neoformans ATCC 90113; assay type: toxicity, cell-based; conditions: read-out: Selectivity Index
[6] = Selectivity index, ratio of cytotoxicity against human BT549 cells to IC50 for Cryptococcus neoformans ATCC 90113; assay type: toxicity, cell-based, BT-549; conditions: read-out: Selectivity Index
[7] = Selectivity index, ratio of cytotoxicity against human SK-MEL cells to IC50 for Cryptococcus neoformans ATCC 90113; assay type: toxicity, cell-based; conditions: read-out: Selectivity Index
Cryptococcus neoformans [8] = assay: Antifungal activity against Cryptococcus neoformans ATCC 90113 assessed as growth inhibition after 70-74 hrs by CLSI method; assay type: functional, organism-based; conditions: Cryptococcus neoformans, ATCC 90113; for IC50: read-out: IC50
Staphylococcus aureus [9] = assay: Antibacterial activity against methicillin-resistant Staphylococcus aureus ATCC 33591 assessed as growth inhibition after 16-20 hrs by CLSI method; assay type: functional, organism-based
Candida albicans = assay: Antifungal activity against Candida albicans assessed as growth inhibition; assay type: functional, organism-based
Pichia kudriavzevii = assay: Antifungal activity against Candida krusei assessed as growth inhibition; assay type: functional, organism-based
SK-MEL = assay: Cytotoxicity against human SK-MEL cells assessed as cell viability after 48 hrs by neutral red uptake assay; assay type: cell-based; in short: as §1
KB = assay: Cytotoxicity against human KB cells assessed as cell viability after 48 hrs by neutral red uptake assay; assay type: cell-based; in short: as §1
Vero = assay: Cytotoxicity against african green monkey Vero cells assessed as cell viability after 48 hrs by neutral red uptake assay; assay type: cell-based; conditions: chlorocebus sabaeus; in short: as §1
BT-549 = assay: Cytotoxicity against human BT549 cells assessed as cell viability after 48 hrs by neutral red uptake assay; assay type: cell-based; conditions: bt-549, 48 h; in short: as §1
Cryptococcus neoformans [10] = assay: Ratio of amphotericin IC50 to compound IC50 for Cryptococcus neoformans ATCC 90113 after 70-74 hrs by CLSI method; assay type: functional
Cryptococcus neoformans [11] = assay: Ratio of amphotericin MFC to compound MFC for Cryptococcus neoformans ATCC 90113 after 70-74 hrs by CLSI method; assay type: functional
Cryptococcus neoformans [12] = assay: Ratio of amphotericin MIC to compound MIC for Cryptococcus neoformans ATCC 90113 after 70-74 hrs by CLSI method; assay type: functional
[13] = Staphylococcus aureus, ATCC 33591
[14] = Staphylococcus aureus, ATCC 33591, read-out: IC50

Row | SMILES | selectivity ratio [1] | IC50 (Staphylococcus aureus [2]) | MIC (Staphylococcus aureus [2]) | growth inhibition (GI) (Aspergillus fumigatus) | Activity (LLC-PK1) | selectivity ratio [3] | Activity (SK-OV-3) | growth inhibition (GI) (Nakaseomyces glabratus) | growth inhibition (GI) (Escherichia coli) | selectivity ratio [4] | selectivity ratio [5] | selectivity ratio [6] | selectivity ratio [7] | MFC (Cryptococcus neoformans [8]) | MIC (Cryptococcus neoformans [8]) | IC50 (Cryptococcus neoformans [8]) | growth inhibition (GI) (Candida albicans) | growth inhibition (GI) (Pichia kudriavzevii) | Activity (SK-MEL) | Activity (KB) | other results
1 | CC(C)(C)OC(=O)N[C@@H](Cc1c[nH]c(-c2ccc(-c3ccccc3)cc2)n1)C(=O)N[C@@H](CCCNC(=N)N)C(=O)NCc1ccccc1 | > 9.2 | 7.3 µg/mL (≈ 11.2 µM) | 10 µg/mL (≈ 15.3 µM) | inactive | > 10 µg/mL | > 9.2 | > 10 µg/mL | inactive | inactive | > 9.2 | > 9.2 | > 9.2 | > 9.2 | 2.5 µg/mL (≈ 3.83 µM) | 2.5 µg/mL (≈ 3.83 µM) | 1.09 µg/mL (≈ 1.67 µM) | inactive | inactive | > 10 µg/mL | > 10 µg/mL | MBC (Staphylococcus aureus [9]): inactive; MIC (Staphylococcus aureus [9]; [13]): 20 µg/mL (≈ 30.6 µM); IC50 (Staphylococcus aureus [9]; [14]): 8.97 µg/mL (≈ 13.7 µM); Activity (Vero): > 10 µg/mL; Activity (BT-549): > 10 µg/mL
2 | CC(C)(C)c1ccc(-c2nc(C[C@H](NC(=O)[C@@H](N)Cc3c[nH]c4ccccc34)C(=O)NCc3ccccc3)c[nH]2)cc1 | > 2.21 | 11.7 µg/mL (≈ 20.7 µM) | 20 µg/mL (≈ 35.5 µM) | inactive | > 10 µg/mL | > 2.21 | > 10 µg/mL | inactive | inactive | > 2.21 | > 2.21 | > 2.21 | > 2.21 | 10 µg/mL (≈ 17.8 µM) | 10 µg/mL (≈ 17.8 µM) | 4.53 µg/mL (≈ 8.05 µM) | inactive | inactive | > 10 µg/mL | > 10 µg/mL | MBC (Staphylococcus aureus [2]): inactive; IC50 (Staphylococcus aureus [9]): Not Active; MBC (Staphylococcus aureus [9]): inactive; MIC (Staphylococcus aureus [9]): inactive; Activity (Vero): > 10 µg/mL; Activity (BT-549): > 10 µg/mL
3 | N=C(N)NCCC[C@H](NC(=O)[C@@H](N)Cc1c[nH]c(-c2ccc(-c3ccccc3)cc2)n1)C(=O)NCc1ccccc1 | > 50 | 12.8 µg/mL (≈ 23.2 µM) | inactive | inactive | > 10 µg/mL | > 50 | > 10 µg/mL | inactive | inactive | > 50 | > 50 | > 50 | > 50 | 0.31 µg/mL (≈ 0.561 µM) | 0.31 µg/mL (≈ 0.561 µM) | 0.2 µg/mL (≈ 0.362 µM) | inactive | inactive | > 10 µg/mL | > 10 µg/mL | MBC (Staphylococcus aureus [2]): inactive; IC50 (Staphylococcus aureus [9]): Not Active; MBC (Staphylococcus aureus [9]): inactive; MIC (Staphylococcus aureus [9]): inactive; Activity (Vero): > 10 µg/mL; Activity (BT-549): > 10 µg/mL
4 | CC(C)(C)c1ccc(-c2nc(C[C@H](N)C(=O)N[C@@H](CCCNC(=N)N)C(=O)NCc3ccccc3)c[nH]2)cc1 | > 62.5 | 15.9 µg/mL (≈ 29.8 µM) | inactive | inactive | > 10 µg/mL | > 62.5 | > 10 µg/mL | inactive | inactive | > 62.5 | > 62.5 | > 62.5 | > 62.5 | 0.31 µg/mL (≈ 0.582 µM) | 0.31 µg/mL (≈ 0.582 µM) | 0.16 µg/mL (≈ 0.3 µM) | inactive | inactive | > 10 µg/mL | > 10 µg/mL | Ratio IC50 (Cryptococcus neoformans [10]): >4; MBC (Staphylococcus aureus [2]): inactive; Ratio (Cryptococcus neoformans [11]): >4; IC50 (Staphylococcus aureus [9]): Not Active; MBC (Staphylococcus aureus [9]): inactive; MIC (Staphylococcus aureus [9]): inactive; Ratio (Cryptococcus neoformans [12]): >4; Activity (Vero): > 10 µg/mL; Activity (BT-549): > 10 µg/mL
5 | N[C@@H](Cc1c[nH]c2ccccc12)C(=O)N[C@@H](Cc1c[nH]c(-c2ccc(-c3ccccc3)cc2)n1)C(=O)NCc1ccccc1 | > 18.5 | 2.6 µg/mL (≈ 4.46 µM) | 5 µg/mL (≈ 8.58 µM) | inactive | > 10 µg/mL | > 18.5 | > 10 µg/mL | inactive | inactive | > 18.5 | > 18.5 | > 18.5 | > 18.5 | 1.25 µg/mL (≈ 2.15 µM) | 1.25 µg/mL (≈ 2.15 µM) | 0.54 µg/mL (≈ 0.927 µM) | inactive | inactive | > 10 µg/mL | > 10 µg/mL | MBC (Staphylococcus aureus [2]): 20 µg/mL (≈ 34.3 µM); MBC (Staphylococcus aureus [9]; [13]): 20 µg/mL (≈ 34.3 µM); MIC (Staphylococcus aureus [9]; [13]): 10 µg/mL (≈ 17.2 µM); IC50 (Staphylococcus aureus [9]; [14]): 4.31 µg/mL (≈ 7.4 µM); Activity (Vero): > 10 µg/mL; Activity (BT-549): > 10 µg/mL
6 | CC(C)(C)OC(=O)N[C@@H](Cc1c[nH]c(-c2ccc(C(C)(C)C)cc2)n1)C(=O)N[C@@H](CCCNC(=N)N)C(=O)NCc1ccccc1 | > 4.1 | 5.95 µg/mL (≈ 9.4 µM) | 10 µg/mL (≈ 15.8 µM) | inactive | > 10 µg/mL | > 4.1 | > 10 µg/mL | inactive | inactive | > 4.1 | > 4.1 | > 4.1 | > 4.1 | 2.5 µg/mL (≈ 3.95 µM) | 2.5 µg/mL (≈ 3.95 µM) | 2.42 µg/mL (≈ 3.82 µM) | inactive | inactive | > 10 µg/mL | > 10 µg/mL | MBC (Staphylococcus aureus [2]): inactive; MBC (Staphylococcus aureus [9]): inactive; MIC (Staphylococcus aureus [9]; [13]): 20 µg/mL (≈ 31.6 µM); IC50 (Staphylococcus aureus [9]; [14]): 9.32 µg/mL (≈ 14.7 µM); Activity (Vero): > 10 µg/mL; Activity (BT-549): > 10 µg/mL

From ChEMBL document CHEMBL3132745, “Synthesis and Antimicrobial Activities of His(2-aryl)-Arg and Trp-His(2-aryl) Classes of Dipeptidomimetics” (Medchemcomm, 2014)
